KCNK9 inh: inhibitors of human KCNK9 two-pore domain potassium channel; 310,000 tested, 1.2% active; B-score at 10 µM; HEK293 KCNK9, FluxOR thallium flux fluorescence; stronger effect = lower value;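 active means ratio B-score over 3 SD below the library mean, with starting fluorescence within 5 SD of its mean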;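 further: negative B-score means less thallium flux so channel inhibition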
KCC2 mod: modulates chloride dependent transport by human KCC2 | 190,000 tested, 2.2% active | B-score of Tl+ flux slope (higher = more flux/activation; lower = inhibition) at 10 µM | AID 1456 | KCC2 cells, thallium flux FluoZin-2 fluorescence;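 active means thallium flux slope and its plate-corrected score both differing from the plate sample mean at a set confidence after two filtering rounds, in either direction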;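 further: slope of fluorescence scaled to starting intensity during 10 to 20 s after thallium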
hERG rescue: compounds protecting human hERG from proarrhythmic drug block; CHO-hERG, FluxOR thallium flux, dofetilide IC70 present; Q12809; 310,000 tested, 0.51% active; activation (rescue from dofetilide block), less the hit threshold, % at 10 µM;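 active means activation above the mean of controls blocked by dofetilide plus 5 SD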;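 further: thallium influx through hERG after potassium depolarization seen as dye fluorescence rise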
KCNQ1 inh: inhibitors of human KCNQ1 potassium channel; B-score at 10 µM; CHO-K1 KCNQ1, FluxOR thallium flux fluorescence; stronger effect = higher value; 310,000 tested, 1.3% active;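 active means compounds whose thallium flux B-score, printed positive for inhibition, exceeds three library SD while starting fluorescence stays within three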;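 further: channel opened by potassium depolarization with thallium stimulus after 20 min compound exposure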
KCNK3 inh: human KCNK3 channel inhibition, primary screen | CHO-KCNK3 thallium flux, FluxOR fluorescence; stronger effect = lower value | AID 602410 | 340,000 tested, 0.84% active | B-score at 10 µM | O14649;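 active means B-score under library mean minus 4 SD, starting fluorescence ratio at most library mean plus 5 SD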;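 further: more negative B-score means stronger inhibition of thallium flux through KCNK3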
KCNQ1 pot: human KCNQ1 channel potentiation or activation | P51787 | 310,000 tested, 0.35% active | CHO-K1 KCNQ1, thallium flux FluxOR fluorescence; stronger effect = higher value | B-score at 10 µM;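 active means fluorescence ratio B-score, a plate-corrected score, at least three library SD, with initial intensity B-score within 5 SD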
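assay system = CHO-K1 cells stably expressing KCNQ1 | medium = assay buffer, equal DMSO in all wells | timing = 37 °C overnight plating, 90-min dark dye load, 20-min compound pretreatment | measured by = kinetic FluxOR thallium fluorescence, 10-s 1-Hz baseline, 110-s post-stimulus read | measure = fluorescence change relative to baseline, converted to B score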
KCC2 secondary: KCC2 (human) modulation, secondary assay | shares compounds with KCC2 mod | HEK293-KCC2, thallium flux, FluoZin2 fluorescence; stronger effect = higher value | normalised thallium flux (F/F0 slope) at 10 µM | 3,700 tested, 15% active | AID 1713;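 active means thallium flux slope above the same plate's solvent-only control mean plus 3 SD; inconclusive means the two replicate wells disagree; inactive means no significant difference from solvent-only control wells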
KCC2 bumet counter: thallium flux despite bumetanide block in KCC2 cells, secondary assay 3; shares compounds with KCC2 mod; HEK293-KCC2 + bumetanide/ouabain, thallium flux FluoZin2; stronger effect = higher value; normalized thallium flux at 10 µM; 3,700 tested, 49% active; AID 1714;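 active means thallium entry rate above the same plate's blocked-transporter control wells by more than 3 SD; inconclusive means the two repeat wells disagree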;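 further: raw slope of fluorescence over initial fluorescence between 10 and 20 s after thallium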
KCC2 secondary2: KCC2 (human) modulation, second secondary assay; 3,700 tested, 23% active; shares compounds with KCC2 mod; HEK293-KCC2, thallium flux FluoZin2 fluorescence; actives lie on both sides; F/F0 rise rate, 10–20 s post-thallium; normalized thallium flux at 10 µM;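 active means thallium flux slope more than 3 SD above or below the plate's solvent-only control mean, mostly below; inconclusive means the two repeat wells disagreed; inactive means no significant shift from solvent-only controls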
HEK counter1: parental HEK flux effect, counter-screen; shares compounds with KCC2 mod; HEK293 parental cells, thallium flux FluoZin2, ouabain; baseline-ratio fluorescence slope, 10–20 s after thallium; thallium flux rate (normalised fluorescence) at 10 µM; 3,700 tested, 46% active; AID 1716;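 active means thallium flux rate significantly above the same plate's solvent-only control wells, beyond their mean plus 3 SD; inconclusive means the two replicate wells gave conflicting results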
KCC2 retest ouab: modulates human KCC2 on retest with ouabain | shares compounds with KCC2 mod | raw Tl+ flux slope (below DMSO = inhibition, above = activation) at 10 µM | 3,700 tested, 48% active | HEK293-KCC2, thallium flux FluoZin2 fluorescence; bidirectional: low = inhibitor, high = activator | AID 1717;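 active means thallium flux slope beyond 3 SD from same-plate DMSO control mean in most replicates, usually higher, sometimes lower; inconclusive means repeat tests gave conflicting results; inactive means no significant difference from controls in most replicates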;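 further: slope of initial-normalized fluorescence between seconds 10 and 20 after thallium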
HEK counter2: parental HEK flux effect, counter-screen 2. shares compounds with KCC2 mod. thallium flux slope at 10 µM. 3,700 tested, 33% active. HEK293 parental, thallium flux FluoZin-2 fluorescence slope;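 active means thallium flux slope above the same plate's solvent-control mean plus 3 SD in both duplicate wells; inconclusive means duplicate wells that disagreed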;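 further: run without ouabain in cells lacking the KCC2 cotransporter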
Numbers stand for hits. Sampled rows, rich in hits. Any-hit rate of the full collection: about 4.1%.

What do the screens show for `COc1ccc(CN(CCC(c2ccco2)C(C)C)C(C)=O)cc1OC` (stereo not given)?
KCNK9 inh: inactive; KCC2 mod: inactive; hERG rescue: inactive; KCNQ1 inh: inactive; KCNK3 inh: inactive; KCNQ1 pot: inactive

Results for Cc1ccc(C23CC4CC(CC(C(=O)N5CCN(C)CC5)(C4)C2)C3)cc1 ?
KCNK9 inh: inactive; KCC2 mod: inactive; hERG rescue: inactive; KCNQ1 inh: inactive; KCNK3 inh: inactive; KCNQ1 pot: inactive

How did CC(OC(=O)c1cccc(-n2cnnn2)c1)C(=O)Nc1ccc(N(C)C)cc1 (stereo not given) do in these assays?
KCNK9 inh: inactive; hERG rescue: inactive; KCNQ1 inh: inactive; KCNK3 inh: inactive; KCNQ1 pot: inactive

How did O=C(NCCc1cn2ccccc2n1)c1cc(COc2c(F)cccc2F)on1 do in these assays?
KCNK9 inh: inactive; KCC2 mod: -4; hERG rescue: inactive; KCNQ1 inh: inactive; KCNK3 inh: inactive; KCNQ1 pot: inactive; KCC2 secondary: inconclusive; KCC2 bumet counter: inconclusive; KCC2 secondary2: inconclusive; HEK counter1: inactive; KCC2 retest ouab: 0.016; HEK counter2: inactive

How did Oc1ccccc1CN1CCN(C(O)(c2ccccc2)c2ccccc2)CC1 do in these assays?
KCNK9 inh: inactive; hERG rescue: inactive; KCNQ1 inh: inactive; KCNK3 inh: inactive; KCNQ1 pot: inactive

How did CCOC(=O)CN1C(=O)CC(c2ccccc2)C1=O (stereo not given) do in these assays?
KCNK9 inh: inactive; hERG rescue: inactive; KCNQ1 inh: inactive; KCNK3 inh: inactive; KCNQ1 pot: inactive

What do the screens show for `CCc1nc(SCC(=O)Nc2ccccc2OC)c2c(C)c(C)sc2n1`?
KCNK9 inh: inactive; hERG rescue: inactive; KCNQ1 inh: inactive; KCNK3 inh: inactive; KCNQ1 pot: inactive

What do the screens show for `COc1cccc(-c2nc(NC(C)C)c3ccccc3n2)c1O`?
KCNK9 inh: inactive; hERG rescue: inactive; KCNQ1 inh: inactive; KCNK3 inh: inactive; KCNQ1 pot: inactive

What do the screens show for `Cc1nnc(SCC(=O)NC2CCCCCC2)n1C(C)C`?
KCNK9 inh: inactive; hERG rescue: inactive; KCNQ1 inh: inactive; KCNK3 inh: inactive; KCNQ1 pot: inactive

Results for N#Cc1nc(COc2ccccc2F)oc1NCc1ccc(F)cc1 ?
KCNK9 inh: inactive; hERG rescue: inactive; KCNQ1 inh: inactive; KCNK3 inh: inactive; KCNQ1 pot: inactive; KCC2 secondary: inactive; KCC2 bumet counter: inactive; KCC2 secondary2: inconclusive; HEK counter1: inactive; KCC2 retest ouab: inconclusive; HEK counter2: inactive

How did CCC(Cc1ccccc1)NC(=O)CN(C)S(=O)(=O)c1ccc2c(c1)c(=O)n(C)c(=O)n2C (stereo not given) do in these assays?
KCNK9 inh: inactive; hERG rescue: inactive; KCNQ1 inh: inactive; KCNK3 inh: inactive; KCNQ1 pot: inactive; KCC2 secondary: inactive; KCC2 bumet counter: inactive; KCC2 secondary2: 0.024; HEK counter1: inactive; KCC2 retest ouab: inconclusive; HEK counter2: inactive

How did Cc1cccc(/C=N/n2c(C3CCCCC3)n[nH]c2=S)c1 do in these assays?
KCNK9 inh: inactive; hERG rescue: inactive; KCNQ1 inh: inactive; KCNK3 inh: inactive; KCNQ1 pot: inactive
